Test results published in ChEMBL document CHEMBL4610116, “Salicylanilide Analog Minimizes Relapse of Clostridioides difficile Infection in Mice” (J Med Chem, 2020).
Converted amounts (≈) assume the structure as drawn. The source made the active and inactive calls. The calls are words filed in the database; no cut-off is given here.

Key:
[1] = test system: Clostridioides difficile; assay: Antimicrobial activity against Clostridioides difficile CD10463 incubated for 20 to 24 hrs by broth microdilution method; format: functional
Summary of the method: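 Broth microdilution in pre-reduced BHIS using two-fold serial dilutions and ~5 × 10⁵ cfu/mL inoculum. Incubated 20–24 h at 37°C, anaerobic (8% H₂, 8% CO₂, 84% N₂). MIC read by the Lambert-Pearson method; duplicates.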

[2] = test system: Clostridioides difficile; assay: (§1) Suppression of relapse of Clostridioides difficile 630 infection in cefoperazone-treated C57BL/6J mouse model of recurrent Clostridioides difficile 630 infection assessed as reduction in body weight loss at 0.4 mg/ml, po for 5 days from day 4 to 9 after infection with spores and measured on day 3; format: functional, organism-based
Summary of the method: (§2)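 Cefoperazone 0.5 mg/ml in drinking water for 5 days, then 2-day washout, in 5-week-old male and female C57BL/6J mice. Oral gavage of 10⁵ C. difficile 630 spores on day 0. Vancomycin 0.4 mg/mL given in drinking water ad libitum on days 4–9. Body weight recorded daily and clinical signs watched for 14 days; n=6 per group.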

[3] = test system: Clostridioides difficile; assay: as §1, with “in microbial load (total vegetative cells plus spores)” for “in body weight loss”, “day 7” for “day 3”; format: functional, organism-based
Summary of the method: (§3)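 Strain 630 spore challenge (10⁵, gavage) of cefoperazone-treated mice; vancomycin 0.4 mg/mL in drinking water on days 4–9. Feces diluted 1:10 in PBS and settled anaerobically 30 min. Ten-fold dilutions plated on TCCFA, incubated anaerobically at 37°C for 24 h. Result is CFU/g feces of total vegetative cells plus spores from unheated samples. Mixed-effect model with Tukey post test.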

[4] = test system: Clostridioides difficile; assay: as §1, with “day 3 after drug cessation” for “day 3”; format: functional, organism-based; summary of the method: as §2
[5] = test system: Clostridioides difficile; assay: as §1, with “reduction in microbial load in feces (total vegetative cells plus spores) at 0.4” for “reduction in body weight loss at 0.4”, “day 3 after drug cessation” for “day 3”; format: functional, organism-based; summary of the method: as §3
[6] = test system: Clostridioides difficile; assay: Suppression of relapse of Clostridioides difficile 630 infection in cefoperazone-treated C57BL/6J mouse model of recurrent Clostridioides difficile 630 infection assessed as reduction in weight loss at 0.4 mg/ml, po for 5 days from day 4 to 9 after infection with spores and measured on day 14; format: functional; set-up: scale not given: the % may be the effect or the level left; summary of the method: as §2
[7] = test system: Clostridioides difficile; assay: (§4) Suppression of relapse of Clostridioides difficile 630 infection in cefoperazone-treated C57BL/6J mouse model of recurrent Clostridioides difficile 630 infection assessed as reduction in clinical illness at 0.4 mg/ml, po for 5 days from day 4 to 9 after infection with spores measured on day day 14; format: functional, organism-based; summary of the method: as §2
[8] = test system: Clostridioides difficile; assay: as §4, with “histopathological summary scores” for “clinical illness”; format: functional, organism-based
[9] = test system: Clostridioides difficile; assay: as §4, with “group-Bacteroidaceae level” for “clinical illness”; format: functional, organism-based
Summary of the method: (§5)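 Infection model: cefoperazone 0.5 mg/ml in drinking water for 5 days, 2-day washout, then 10⁵ strain 630 spores by gavage. Vancomycin 0.4 mg/mL in drinking water, days 4–9. Cecal tissue snips taken at day 14 necropsy; gut bacterial community profiled by 16S rRNA gene sequencing on Illumina MiSeq. n=6 per group.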

[10] = test system: Clostridioides difficile; assay: as §4, with “group-Proteobacteria level” for “clinical illness”; format: functional, organism-based; summary of the method: as §5

Compound	MIC [1] [µM]	also measured
COc1cc(NC(=O)c2cc(Cl)cc(Cl)c2O)ccc1Oc1ccc(Cl)cc1	2.6 (≈ 1.14 µg/mL)	–
O=C(Nc1ccc(Oc2ccc(Cl)cc2)c(Cl)c1)c1cc(Cl)cc(Cl)c1O	0.11 (≈ 0.0487 µg/mL)	–
O=C(Nc1ccc(Oc2ccc(Cl)cc2)cc1)c1cc(Cl)cc(Cl)c1O	1.4 (≈ 0.572 µg/mL)	–
COc1cc(Oc2ccc(Cl)cc2)ccc1NC(=O)c1cc(Cl)cc(Cl)c1O	3.6 (≈ 1.58 µg/mL)	–
O=C(Nc1ccc(Oc2ccc(Cl)cc2)cc1Br)c1cc(Cl)cc(Cl)c1O	0.18 (≈ 0.0878 µg/mL)	–
O=C(Nc1cc([N+](=O)[O-])c(Oc2ccc(Cl)cc2)c([N+](=O)[O-])c1)c1cc(Cl)cc(Cl)c1O	> 2	–
CN[C@H](CC(C)C)C(=O)N[C@H]1C(=O)N[C@@H](CC(N)=O)C(=O)N[C@H]2C(=O)N[C@H]3C(=O)N[C@H](C(=O)N[C@H](C(=O)O)c4cc(O)cc(O)c4-c4cc3ccc4O)[C@H](O)c3ccc(c(Cl)c3)Oc3cc2cc(c3O[C@@H]2O[C@H](CO)[C@@H](O)[C@H](O)[C@H]2O[C@H]2C[C@](C)(N)[C@H](O)[C@H](C)O2)Oc2ccc(cc2Cl)[C@H]1O [VANCOMYCIN]	2.1 (≈ 3.04 µg/mL)	Activity [2]: Active; Activity [3]: Active; Activity [4]: inactive; Activity [5]: inactive; Activity [6]: 10 - 26%; Activity [7]: inactive; Activity [8]: inactive; Activity [9]: inactive; Activity [10]: inactive
O=C(Nc1ccc(Oc2ccc(Cl)cc2)c(I)c1)c1cc(Cl)cc(Cl)c1O	0.6 (≈ 0.321 µg/mL)	–
O=C(Nc1cc(I)c(Oc2ccc(Cl)cc2)c(I)c1)c1cc(Cl)cc(Cl)c1O	0.075 (≈ 0.0495 µg/mL)	–
O=C(Nc1ccc(Oc2ccc(Cl)cc2)cc1I)c1cc(Cl)cc(Cl)c1O	0.17 (≈ 0.0909 µg/mL)	–
O=C(Nc1ccc(Oc2ccc(Cl)cc2)c(F)c1)c1cc(Cl)cc(Cl)c1O	0.135 (≈ 0.0576 µg/mL)	–
N#Cc1cc(NC(=O)c2cc(Cl)cc(Cl)c2O)ccc1Oc1ccc(Cl)cc1	0.37 (≈ 0.16 µg/mL)	–
O=C(Nc1ccc(Oc2ccc(Cl)cc2)c(Br)c1)c1cc(Cl)cc(Cl)c1O	0.1 (≈ 0.0488 µg/mL)	–
